Xi reactivation = activators of inactive X chromosome reactivation, primary screen, imaging, XiGFP fibroblasts, GFP high-content imaging, set 2 | XiGFP mouse fibroblasts, % GFP-positive cells imaging, 3 d; cells co-treated with 5-aza-dC sensitizer; scaled so ellipticine positive control = 100% | activation, % at 7.58 µM | 360,000 tested, 0.055% active | AID 743238, 2013;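 active means mean normalized replicate activation at least 10% and every replicate at or above 10%; inconclusive means only one of the two criteria met; inactive means mean below 10% and not all replicates reach 10%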;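 further: 0% = median of on-plate neutral control wells and 100% = ellipticine 6 µM median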
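Assay system – SV40-immortalized XiGFP fibroblast cells, line 68-5-11 · Buffer or medium – DMEM supplemented with 5-aza-dC as sensitizing agent · Dosing – one concentration, pinned · Benchmarks – positive control ellipticine, 6 µM final · Times – 3 days compound exposure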
DENV2 CPE rescue = inhibitors of DENV2 cytopathic effect, primary screen, cell-based, plate reader, single concentration; CPE inhibition, % at 9.99 µM; DENV2-infected cells, cytopathic effect rescue; 350,000 tested, 1.7% active; in the data active means CPE inhibition above about 20%, passing the limit was not always enough; inconclusive means no clear call, values can overlap the other calls; tested in BHK-21 cells;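 further: 0% = median of neutral control wells and 100% = median of positive control wells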
Cneo AK release = Cryptococcus neoformans cell lysis inducers, primary screen, AK release luminescence, single concentration; lysis activity, % at 15 µM; C. neoformans lysis, adenylate kinase release luminescence, 4 h; normalised: neutral wells 0, clomiphene wells 100; 360,000 tested, 0.2% active; AID 651654, 2012;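 active means mean lysis activity across replicates of at least 80%, whatever share of replicates individually reach that level; inactive means mean lysis activity below 80%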
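Test system: log-phase Cryptococcus neoformans yeast cells. Input: 5 × 10^6 yeast cells/mL. Medium: fresh YPD growth medium. Doses: single dose. Incubation: static 4 h at 37 °C with compound, 1 h detection. Measured by: luminescent adenylate kinase detection reagent. Read-out: signal increase indicating cell lysis. Benchmarks: Clomiphene.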
Statin myotox sup = suppressors of statin myotoxicity in C2C12 myotubes, primary screen, cell-based, single point, plate reader | C2C12 myotubes + simvastatin, ATP luminescence, 48 h; scaled: DMSO 0, geranylgeraniol control 100 | rescue of ATP level, % at 7.49 µM | 330,000 tested, 0.78% active;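 active means mean ATP rescue above about 67%, or every replicate alone reaching that limit, limit read from the data, passing the limit was not always enough; inconclusive means no clear call, values can overlap the other calls; inactive means mean under the limit and some replicate under it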;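 further: myotubes were challenged with 10 µM simvastatin during compound exposure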
* = called active by the depositor; ? = inconclusive; . = no result given. Sampled rows, rich in hits. Any-hit rate of the full collection: about 2.1%.

SMILES | Xi reactivation | DENV2 CPE rescue | Cneo AK release | Statin myotox sup
Cc1ccc(S(=O)(=O)N(C)C[C@H]2Oc3ccc(NC(=O)Nc4ccccc4)cc3CC(=O)N([C@H](C)CO)C[C@@H]2C)cc1 | 23* | -12 | -2 | -78
C[C@@H]1CN([C@H](C)CO)C(=O)c2cc(NS(=O)(=O)c3ccc(Cl)cc3)ccc2O[C@@H](C)CCCCO[C@@H]1CN(C)C(=O)CCCN(C)C | 0 | 22* | -2 | .
COc1cccc(CNC(=O)[C@H]2[C@H](CO)[C@H]3Cn4c(ccc(-c5ccncc5)c4=O)[C@H]3N2C)c1 | 0 | 138* | 0 | 8
O=C(Nc1ccc2c(c1)OCO2)N[C@@H]1CC[C@@H](CCNC(=O)C2CCC2)O[C@H]1CO | 0 | -4 | -9 | -3
CCCNC(=O)C[C@@H]1CC[C@H]2[C@@H](COC[C@@H](O)CN2C(=O)Nc2ccccc2OC)O1 | 0 | -3 | 6 | 2
Cc1nc2ccccn2c1-c1csc(NCc2ccco2)n1 | . | . | 0 | 94*
CN(C)C(=O)c1ccc(-c2ccc3c(c2)[C@@H]2[C@@H](CCN2C(=O)c2ccccn2)[C@H](CO)N3)cc1 | 0 | -8 | 10 | -14
OC1(c2ccc(Cl)cc2)CCN(Cc2c[nH]c3ccccc23)CC1 | 0 | 56* | 0 | -4
Cn1cnc(S(=O)(=O)N2C[C@H](O)COC[C@@H]3O[C@@H](CC(=O)NC4CCCC4)CC[C@H]32)c1 | 0 | 59* | -1 | 0
O=C(Nc1ccc2nc3n(c(=O)c2c1)CCCCC3)c1cc([N+](=O)[O-])ccc1F | 1 | 3 | 0 | -39
C[C@H](CO)N1C[C@H](C)[C@@H](CN(C)Cc2ccc3c(c2)OCO3)Oc2ccc(NC(=O)c3ccncc3)cc2CC1=O | 1 | 29* | -2 | 12
O=S(=O)(NN=Cc1cccc(Cl)c1)c1ccccc1 | 0 | 28* | . | .
CNC[C@H]1OCCCC[C@@H](C)Oc2ccc(NC(=O)Nc3c(C)noc3C)cc2C(=O)N([C@H](C)CO)C[C@@H]1C | 0 | . | . | 13
C/C(=N\NC(N)=S)c1ccccc1 | 0 | ? | -1 | .
O=C(Nc1cccc(Cl)c1)C1CCCN(S(=O)(=O)c2ccc(F)cc2)C1 (stereo not given) | . | . | -1 | 125*
Cc1cc(N(C)C(=O)c2ccc3c(c2)S(=O)(=O)c2cc(Cl)ccc2C3=O)c(C(F)(F)F)o1 | 0 | 49* | 0 | -29
COc1ccc(CN(C)C[C@H]2OCCCC[C@@H](C)Oc3ccc(NC(=O)Nc4c(C)noc4C)cc3C(=O)N([C@H](C)CO)C[C@H]2C)cc1 | 0 | 16 | 53 | .
CCN(CC)S(=O)(=O)c1ccc(NC(=O)COC(=O)CNC(=O)C2CCCCC2)cc1 | 0 | 63* | 3 | -2
O=C1CCC[C@@H]2Cc3nc4ccc(O)cc4cc3[C@@H]3CCN1[C@H]23 | 0 | ? | -2 | 7
Nc1nc(SCC(=O)N2CCN(c3ccc(F)cc3)CC2)n[nH]1 | 0 | 40* | -1 | 8
COc1ccc2c3c(n(C)c2c1)[C@H](CO)N(C(=O)Nc1cccc(F)c1)CC31CN(C)C1 | 0 | -5 | . | .
CO[C@@H]1CN(C)C(=O)c2cc(NC(C)=O)ccc2OC[C@@H](C)N(C(=O)c2ccccn2)C[C@H]1C | 0 | 1 | -5 | 8
CCOC(=O)Nc1c(C(=O)OC)[nH]c2cc(OC)ccc12 | . | . | -1 | 107*
C[C@@H]1CN([C@@H](C)CO)C(=O)c2cccc(NS(=O)(=O)c3cn(C)cn3)c2O[C@@H]1CN(C)S(=O)(=O)c1cn(C)cn1 | 0 | 27* | -5 | -32
COc1ccc(-n2cnc3cc(NCc4cccs4)ccc32)cc1 | . | . | 1 | 127*
SMILES | Xi reactivation | DENV2 CPE rescue | Cneo AK release | Statin myotox sup
Cc1cc(C(=O)N[C@H](c2ccccc2)[C@@]2(C)C[C@@H]2[C@@H](C)C(=O)Nc2ccc3ccccc3c2)no1 | 0 | ? | -1 | -28
N#C[C@H]1[C@@H](c2ccccc2)[C@@H](CO)N1S(=O)(=O)Cc1ccccc1 | 0 | 65* | -2 | -10
CC(=O)N(C)C[C@@H]1Oc2ncc(C#CC3(O)CCCC3)cc2C(=O)N([C@H](C)CO)C[C@@H]1C | 0 | 31* | 7 | 0
CS(=O)(=O)Nc1ccc2c(c1)[C@H]1C[C@@H](CC(=O)NC3CCCCC3)O[C@H](CO)[C@H]1O2 | 0 | 3 | 2 | -13
C[C@H](CO)N1C[C@H](C)[C@@H](CN(C)C(=O)Nc2ccc3c(c2)OCO3)Oc2ccc(NS(C)(=O)=O)cc2C1=O | 0 | -2 | 0 | 22
CN(C(=O)[C@@H](Cc1ccccc1)NC(=O)[C@H]1O[C@@H](n2ccc(=O)[nH]c2=O)[C@H](O)[C@@H]1O)C1CCCCC1 | 0 | -5 | . | .
Cc1noc(C)c1S(=O)(=O)Nc1ccc2c(c1)CC(=O)N([C@H](C)CO)C[C@H](C)[C@@H](CN(C)Cc1ccc(Cl)c(Cl)c1)O2 | 0 | -1 | 2 | 134*
C[C@@H]1CCCCO[C@H](CN(C)S(C)(=O)=O)[C@H](C)CN([C@@H](C)CO)C(=O)c2cc(NC(=O)Nc3ccc(C(F)(F)F)cc3)ccc2O1 | -1 | . | . | .
CC(=O)N[C@H]1C=C[C@H](CC(=O)NCC2CCCCC2)O[C@H]1CO | 0 | 1 | 3 | 0
Cc1noc(C)c1NC(=O)N(C)C[C@@H]1OCCCC[C@H](C)Oc2ccc(NC(=O)Nc3ccc4c(c3)OCO4)cc2C(=O)N([C@H](C)CO)C[C@@H]1C | -1 | -3 | 2 | -1
O=C(c1ccc(F)cc1)N1CCC(C(=O)N2CCCc3ccccc32)CC1 | 0 | 31* | 0 | 2
C[C@H](CO)N1C[C@H](C)[C@H](CN(C)S(=O)(=O)c2ccc(F)cc2)Oc2c(NC(=O)Nc3ccccc3)cccc2C1=O | 0 | ? | 0 | 4
COCCCNC(=O)C[C@@H]1C[C@@]2(C(=O)OC)CC(C)(C)CC=C2N(Cc2ccco2)C1=O | 0 | 21* | . | .
COc1ccc(S(=O)(=O)N(C)C[C@H]2OCCCC[C@H](C)Oc3ccc(NC(=O)CCCN(C)C)cc3C(=O)N([C@H](C)CO)C[C@H]2C)cc1 | -1 | 38* | 49 | .
CC(C)NC(=O)N(C)C[C@@H]1OCCCC[C@H](C)Oc2ccc(NC(=O)c3ccccc3)cc2C(=O)N([C@H](C)CO)C[C@@H]1C | -1 | 2 | . | .
N#C[C@H]1[C@@H](c2ccccc2)[C@@H](CO)N1C(=O)Cc1ccccc1 | 0 | -2 | 101* | 9
CCC(=O)N1CC[C@@H]2[C@H]1c1cc(-c3cccc(F)c3)ccc1N(C)[C@H]2CO | 0 | . | -10 | 12
CN1C[C@H]2[C@@H](c3ccccc31)[C@@H](CO)N2C(=O)C1CCCCC1 | 0 | 2 | -1 | 7

Compound activity as filed in PubChem BioAssay.
